The structures appear in SMILES notation. pIC50: −log10 of the molar value.

The first experiment deals with KB. As to the kind of experiment: Antiproliferative activity against human KB cells assessed as growth inhibition after 48 hrs by MTT assay. Format: functional, cell-based.
Details: not given
The gist of the method:
(§1)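 Cell lines from ATCC, grown in MEM-EBSS with 10% FBS and 1% penicillin-streptomycin at 37 °C, 5% CO2. Seeded at 4000 cells/well, left 24 h, then exposed to a concentration series for 48 h. Growth read by MTT. Percent inhibition was computed at each concentration and IC50 derived from it. Triplicate determinations, reported as mean SD.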
For orientation: pIC50 means −log10 of the IC50, conventionally taken in molar units. As to `CC[C@@]1(O)C(=O)OCc2c1cc1n(c2=O)Cc2cc3c(CN(C)C)c(O)ccc3nc2-1` [TOPOTECAN], the negative logarithm of the IC50 (pIC50) was below 3.70.

Another experiment deals with HepG2. As to the kind of experiment: Antiproliferative activity against human HepG2 cells assessed as growth inhibition after 48 hrs by MTT assay. Particulars: HepG2, 48 h. Format: functional, cell-based. The gist of the method:
as §1
A general note: Formazan colour is commonly taken as a measure of viable cells.
As a reminder, the IC50 is the point on the concentration scale where inhibition reaches its midpoint. As for `O=C(O)CCC[C@@H]1[C@H]2CCCN3CCC[C@H](CN1C(=O)CBr)[C@@H]23`, the IC50 stood at 15.4 µg/mL.
Turning to `O=C1CCC[C@@H]2[C@H]3CCCN4CCC[C@H](CN12)[C@@H]34` [SOPHORIDINE], the concentration for half-maximal inhibition (IC50) was above 20 µg/mL.
As to `CC[C@@]1(O)C(=O)OCc2c1cc1n(c2=O)Cc2cc3c(CN(C)C)c(O)ccc3nc2-1` [TOPOTECAN], the pIC50 was 5.78.

A further experiment relates to HepG2. The experiment in a line: Antiproliferative activity against human HepG2 cells assessed as growth inhibition at 10 ug/ml after 48 hrs by MTT assay. Format: functional. Particulars: HepG2, 48 h. The gist of the method:
as §1
The term inhibition denotes the percentage by which the read-out fell short of the control. For the molecule `OCCCC[C@@H]1[C@H]2CCCN3CCC[C@@H](CN1Cc1ccccc1)[C@@H]23`, the inhibition at 10 µg/mL is 31%.
As to `COCCCC[C@@H]1[C@H]2CCCN3CCC[C@H](CN1Cc1ccccc1)[C@@H]23`, the inhibition at 10 µg/mL is 4.4%.
As for `COC(=O)CCC[C@H]1NC[C@H]2CCCN3CCC[C@H]1[C@H]23`, the inhibition at 10 µg/mL is 33.4%.
Still for that read-out and setting: for `CCCN1C[C@H]2CCCN3CCC[C@@H]([C@H]23)[C@H]1CCCC(=O)OC` the value was 24.9%; for `COC(=O)CCC[C@@H]1[C@H]2CCCN3CCC[C@H](CN1CC(C)C)[C@@H]23`, 26.8%.
As for `COC(=O)CCC[C@@H]1[C@H]2CCCN3CCC[C@H](CN1Cc1ccccc1F)[C@@H]23`, the inhibition at 10 µg/mL stood at 60.8%.
Consider `COC(=O)CCC[C@@H]1[C@H]2CCCN3CCC[C@H](CN1Cc1cccc(F)c1)[C@@H]23`, for which the inhibition at 10 µg/mL is 81.8%.
On the same count and under the same terms, for `COC(=O)CCC[C@@H]1[C@H]2CCCN3CCC[C@H](CN1Cc1ccc(F)cc1)[C@@H]23` the value was 73.1%; for `COC(=O)CCC[C@@H]1[C@H]2CCCN3CCC[C@H](CN1Cc1cccc(Cl)c1)[C@@H]23`, 84.9%; for `COC(=O)CCC[C@@H]1[C@H]2CCCN3CCC[C@H](CN1Cc1ccc(Br)cc1)[C@@H]23`, 89.6%.
On to `COC(=O)CCC[C@@H]1[C@H]2CCCN3CCC[C@H](CN1Cc1ccncc1)[C@@H]23`, for which the inhibition at 10 µg/mL is 29.9%.
On to `COC(=O)CCC[C@@H]1[C@H]2CCCN3CCC[C@H](CN1Cc1ccco1)[C@@H]23`, for which the inhibition at 10 µg/mL amounted to 16.6%.
As for `CCCN1C[C@H]2CCCN3CCC[C@@H]([C@H]23)[C@H]1CCCC(=O)O`, the inhibition at 10 µg/mL stood at 25.3%.
Same read-out and setting: in the case of `CC(C)CN1C[C@H]2CCCN3CCC[C@@H]([C@H]23)[C@H]1CCCC(=O)O` it was 10.7%.
In the case of `O=C(O)CCC[C@@H]1[C@H]2CCCN3CCC[C@H](CN1Cc1ccccc1)[C@@H]23`, the inhibition at 10 µg/mL turned out to be 1.5%.
For `O=C(O)CCC[C@@H]1[C@H]2CCCN3CCC[C@H](CN1Cc1ccccc1F)[C@@H]23`, the inhibition at 10 µg/mL is 1.6%.
As for `O=C(O)CCC[C@@H]1[C@H]2CCCN3CCC[C@H](CN1Cc1cccc(F)c1)[C@@H]23`, the inhibition at 10 µg/mL was 25.2%.
`O=C(O)CCC[C@@H]1[C@H]2CCCN3CCC[C@H](CN1Cc1ccc(F)cc1)[C@@H]23`: the inhibition at 10 µg/mL was 2%.
As for `O=C(O)CCC[C@@H]1[C@H]2CCCN3CCC[C@H](CN1Cc1cccc(Cl)c1)[C@@H]23`, the inhibition at 10 µg/mL worked out at 22.8%.
For `O=C(O)CCC[C@@H]1[C@H]2CCCN3CCC[C@H](CN1Cc1ccc(Cl)cc1)[C@@H]23`, the inhibition at 10 µg/mL is 3.5%.
In the case of `O=C(O)CCC[C@@H]1[C@H]2CCCN3CCC[C@H](CN1Cc1ccc(Br)cc1)[C@@H]23`, the inhibition at 10 µg/mL was found to be 24.9%.
Same read-out and setting: in the case of `O=C(O)CCC[C@@H]1[C@H]2CCCN3CCC[C@H](CN1Cc1ccncc1)[C@@H]23` it was 22.3%.
Take `NC(=O)CCC[C@@H]1[C@H]2CCCN3CCC[C@H](CN1Cc1ccc(Cl)cc1)[C@@H]23`: the inhibition at 10 µg/mL stood at 1.7%.
For `CCCN1C[C@H]2CCCN3CCC[C@@H]([C@H]23)[C@H]1CCCCO`, the inhibition at 10 µg/mL amounted to 0.9%.
In the case of `CCCCN1C[C@H]2CCCN3CCC[C@@H]([C@H]23)[C@H]1CCCCO`, the inhibition at 10 µg/mL came out at 19.7%.
As to `CC(C)(C)CN1C[C@H]2CCCN3CCC[C@@H]([C@H]23)[C@H]1CCCCO`, the inhibition at 10 µg/mL came to 95.7%.
Consider `CC(C)CN1C[C@H]2CCCN3CCC[C@@H]([C@H]23)[C@H]1CCCCO`, for which the inhibition at 10 µg/mL stood at 9.1%.
In the case of `OCCCC[C@@H]1[C@H]2CCCN3CCC[C@H](CN1Cc1ccccc1)[C@@H]23`, the inhibition at 10 µg/mL was found to be 18.7%.
`Cc1ccc(CN2C[C@H]3CCCN4CCC[C@@H]([C@H]34)[C@H]2CCCCO)cc1`: the inhibition at 10 µg/mL turned out to be 17.8%.
Turning to `OCCCC[C@@H]1[C@H]2CCCN3CCC[C@H](CN1Cc1ccccc1F)[C@@H]23`, the inhibition at 10 µg/mL came out at 30.9%.
With `OCCCC[C@@H]1[C@H]2CCCN3CCC[C@H](CN1Cc1cccc(F)c1)[C@@H]23`, the inhibition at 10 µg/mL was determined as 24.3%.
On the same count and under the same terms, for `OCCCC[C@@H]1[C@H]2CCCN3CCC[C@H](CN1Cc1ccc(F)cc1)[C@@H]23` the value was 35.7%; for `OCCCC[C@@H]1[C@H]2CCCN3CCC[C@H](CN1Cc1ccccc1Cl)[C@@H]23`, 88.1%; for `OCCCC[C@@H]1[C@H]2CCCN3CCC[C@H](CN1Cc1ccncc1)[C@@H]23`, 1.2%.
The same measure, in the same setting: in the case of `OCCCC[C@@H]1[C@H]2CCCN3CCC[C@H](CN1Cc1ccco1)[C@@H]23` it was 33.2%.
Turning to `OCCCC[C@@H]1[C@H]2CCCN3CCC[C@H](CN1CCc1ccccc1)[C@@H]23`, the inhibition at 10 µg/mL stood at 34.6%.
As for `CCOCCCC[C@@H]1[C@H]2CCCN3CCC[C@H](CN1Cc1ccccc1)[C@@H]23`, the inhibition at 10 µg/mL was found to be 2.1%.
On the same count and under the same terms, for `COCCCC[C@@H]1[C@H]2CCCN3CCC[C@H](CN1Cc1ccc(F)cc1)[C@@H]23` the value was 6.8%; for `CCOCCCC[C@@H]1[C@H]2CCCN3CCC[C@H](CN1Cc1ccc(F)cc1)[C@@H]23`, 5.1%.
With `COCCCC[C@@H]1[C@H]2CCCN3CCC[C@H](CN1Cc1ccc(Cl)cc1)[C@@H]23`, the inhibition at 10 µg/mL was 0.3%.
In the case of `CCOCCCC[C@@H]1[C@H]2CCCN3CCC[C@H](CN1Cc1ccc(Cl)cc1)[C@@H]23`, the inhibition at 10 µg/mL amounted to 0.2%.
Still for that read-out and setting: for `COC(=O)CCC[C@@H]1[C@H]2CCCN3CCC[C@@H](CN1Cc1ccc(F)cc1)[C@@H]23` the value was 0.8%; for `OCCCC[C@@H]1[C@H]2CCCN3CCC[C@@H](CN1Cc1ccc(F)cc1)[C@@H]23`, 0.1%.
Take `OCCCC[C@@H]1[C@H]2CCCN3CCC[C@@H](CN1Cc1ccc(Cl)cc1)[C@@H]23`: the inhibition at 10 µg/mL was 4.9%.
In the case of `CC[C@@]1(O)C(=O)OCc2c1cc1n(c2=O)Cc2cc3c(CN(C)C)c(O)ccc3nc2-1` [TOPOTECAN], the inhibition at 10 µg/mL is 72.6%.

The subject of a further experiment is HCT-116. As to the kind of experiment: Antiproliferative activity against human HCT116 cells assessed as growth inhibition after 48 hrs by MTT assay. Type of experiment: functional, cell-based. Particulars: HCT-116, 48 h. The procedure, abridged:
as §1
`CC[C@@]1(O)C(=O)OCc2c1cc1n(c2=O)Cc2cc3c(CN(C)C)c(O)ccc3nc2-1` [TOPOTECAN]: the pIC50 is 5.36.

In a further experiment the test system is NCI-H1299. As to the kind of experiment: Antiproliferative activity against human NCI-H1299 cells assessed as growth inhibition after 48 hrs by MTT assay. Format: functional, cell-based. Particulars: NCI-H1299, 48 h. The procedure, abridged: as §1
Take `CC[C@@]1(O)C(=O)OCc2c1cc1n(c2=O)Cc2cc3c(CN(C)C)c(O)ccc3nc2-1` [TOPOTECAN]: the pIC50 is 4.96.

The subject of another experiment is MCF7. The experiment in a line: Antiproliferative activity against human MCF7 cells assessed as growth inhibition after 48 hrs by MTT assay. Format: functional, cell-based. Particulars: MCF7, 48 h. The procedure, abridged:
as §1
Take `CC[C@@]1(O)C(=O)OCc2c1cc1n(c2=O)Cc2cc3c(CN(C)C)c(O)ccc3nc2-1` [TOPOTECAN]: the pIC50 is 4.84.

System in a further experiment: not listed separately
As to the kind of experiment: Antiproliferative activity against human U87 cells assessed as growth inhibition after 48 hrs by MTT assay. Type of experiment: functional, cell-based, U-87MG ATCC. Particulars: U-87 MG. The procedure, abridged: as §1
For `CC[C@@]1(O)C(=O)OCc2c1cc1n(c2=O)Cc2cc3c(CN(C)C)c(O)ccc3nc2-1` [TOPOTECAN], the pIC50 is 6.80.

The values above are taken from ChEMBL document CHEMBL3259675, “Novel N-substituted sophoridinol derivatives as anticancer agents” (Eur J Med Chem, 2014).
